# Assay: Toxicity liver stage against HepG2, at 10uM
# Assay type: cell-based
# Design: test concentration 10 uM, cell line HepG2-A16-CD81EGFP
# Details: human, HepG2-A16-CD81EGFP cells; read-out: INHIBITION
# Procedure, shortened: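 Uninfected HepG2-A16-CD81EGFP cells, 3 × 10^3 per well, 1536-well, plated on prespotted compound at 10 μM final, parasite-free screening media added to match infected plates; puromycin 10 μM positive, DMSO 0.5% negative; run in parallel with 48 h PbLuc assay at 37 °C, 5% CO2; viability by CellTiter-Glo luminescence, normalized to controls.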
row,Structure (SMILES),cytotoxicity at 10 µM [%]
1,Fc1ccc(C2CN(c3ncnc4nc[nH]c34)CCO2)cc1 (stereo not given),13.1
2,CC(=O)NC[C@@H]1C=C(C)[C@H](CC(=O)NCc2cccnc2)C[C@H]1C(C)C,4.33
3,O=C1CC2(CCN(C(=O)c3ccncc3)CC2)Oc2c(Cl)cc(Cl)cc21,5.17
4,CC1=Nc2c(c(=O)[nH]n2C(C)C)C(c2cccc(OC(F)F)c2)S1 (stereo not given),8.13
5,Cc1ccc(S(=O)(=O)Nc2ccc(-n3nnn(C)c3=O)cc2)cc1,-4.1
6,Cn1nc(CN2CCOCC2)c2c1CN(C(=O)c1ccc[nH]1)C2,8.46
7,CCS(=O)(=O)N1CCC2(CN(C(=O)c3cn(C)cn3)C2)C1,6.4
8,O=C(NCCN1CCCC1)c1cc2c(s1)CCN2C(=O)c1ccccc1,0.559
9,O=C(C1CCOCC1)N1CCc2ncnc(-c3ccccc3)c2CC1,-6.09
10,O=C(Cc1ccccc1)N1CCn2cc(Cn3cncn3)nc2C1,-137
11,O=C(Cn1nc2c(cc1=O)CCCC2)N[C@@H](Cc1ccccc1)C(=O)O,3.17
12,Cc1nn(CCNC(=O)c2cc(C3CC3)[nH]n2)c(C)c1Cl,-3.73
13,COc1ccc2c(=O)ccn(CC(=O)O)c2c1,10.2
14,CC(=O)N1CCCC(c2nccnc2Nc2nc(C)cc(C)n2)C1 (stereo not given),1.43
15,CN(C)c1ncc(-c2ccc(C(N)=O)cc2)c(C2CNCCO2)n1 (stereo not given),-1.42
16,CNc1cc(C2CN(C(=O)c3ccn(C)n3)CCO2)nc(C)n1 (stereo not given),12.6
17,O=C(c1cncs1)N1CCCC1c1ccn[nH]1 (stereo not given),-11.9
18,CCCC(=O)N1CCC(c2ncc3c(n2)CCNC3)CC1,-23.1
19,Cc1ncncc1C(=O)N1CCCC(c2[nH]ncc2S(C)(=O)=O)C1 (stereo not given),-4.41
20,Cc1nn(C)c(C)c1NC(=O)CNC(c1ccccc1)C1CCCC1 (stereo not given),-0.0764
21,CC(C)c1ccc(OCCC(=O)N(C)CC(=O)N(C)C)cc1,4.72
22,Cc1c(NC(=O)CN(C)S(C)(=O)=O)cccc1OC1CCCC1,-0.302

row,Structure (SMILES),cytotoxicity at 10 µM [%]
1,c1cc2c(cc1CN1CCN(Cc3noc(C4CC4)n3)CC1)OCO2,15.8
2,Cc1cscc1C(=O)Nc1cncnc1N(C)C,0.137
3,CN(C)C(=O)CN(C)C(=O)c1cccn1CCc1ccccc1,1.17
4,CN(C)S(=O)(=O)c1ccc(=O)n(CC2CCCO2)c1 (stereo not given),-3.54
5,Cc1ccc(C(=O)NCCS(=O)(=O)N2CCSCC2)n1C,-0.506
6,CN(C)C1CCCN(C(=O)NCCNC(=O)C2CCCC2)C1 (stereo not given),-7.4
7,CN(Cc1ccco1)C(=O)NC(Cn1ccnc1)C(C)(C)C (stereo not given),-3.36
8,CCN(CC)c1ccc(CNC(=O)c2ccc(=O)[nH]n2)cn1,4.16
9,Cc1noc(C)c1C(=O)NCCN1CCOCC1,-10.9
10,N#Cc1ccccc1N1CCN(C(=O)NCCN2CCOCC2)CC1,1.08
11,COCCCNC1CCCN(c2ccc(C)nn2)C1 (stereo not given),-9.9
12,Cc1nc(CN2CCC(CNC(=O)Nc3ccccc3)CC2)oc1C,3.54
13,Cn1cc(-c2csc(N3CCN(c4nccs4)CC3)n2)cn1,6.23
14,c1ccc(-c2cc(CN3CCc4cncnc4C3)on2)cc1,11.3
15,Cc1ccc(Cl)cc1NC(=O)C1CC(=O)N(Cc2ccccn2)C1 (stereo not given),4.67
16,COCc1csc(NC(=O)N2CCC(Cc3cnn(C)c3)C2)n1 (stereo not given),3.13
17,COc1ccc(F)cc1CSCC(=O)N(CCC#N)CCC#N,0.0531
18,Cc1ccc(O)c(C(=O)N2CCCC2c2nncn2CC(C)C)c1 (stereo not given),-3.27
19,Cc1ccc(-n2ccnc2)c(C(=O)NCCCN(C)C)c1,-152
20,CC(C)Oc1ccc(-c2csc(Cn3ccc(=O)[nH]c3=O)n2)cc1,0.137
21,CNC(=O)C(NC(=O)CCc1cccc(OC2CCCC2)c1)C(C)C (stereo not given),10.9
22,NC(=O)NC(=O)CCSCc1cc(F)cc2cccnc12,1.88

row,Structure (SMILES),cytotoxicity at 10 µM [%]
1,CN(CC(N)=O)C(=O)c1cnc(-c2ccc(Cl)s2)s1,-5.02
2,N#Cc1ccc(N2CCCN(c3nccs3)CC2)nc1,32.5
3,CC(Cn1ccnc1)NC(=O)NCCN1CCc2ccccc2C1 (stereo not given),7.65
4,c1csc(N2CCN(c3nccn4cnnc34)CC2)n1,-5.81
5,Cc1sc(CS(C)(=O)=O)nc1-c1ccc(Cl)cc1,-4.07
6,CC(=O)NC1CCCN(C(=O)CNc2cc(Cl)cc(Cl)c2)C1 (stereo not given),-1.68
7,CCc1noc(C(C)N(C)CC(=O)Nc2cccc(C)n2)n1 (stereo not given),0.407
8,Cc1n[nH]c(C2CN(C(=O)CCc3ccco3)CCO2)n1 (stereo not given),-1.95
9,COCCOCC(=O)Nc1ccc(C)cc1F,-3.81
10,Cc1ccc(CN2C[C@@H](C(=O)O)[C@H](c3cccnc3)C2)s1,4.17
11,O=C(c1cccc(S(=O)(=O)NCCc2nccs2)c1)N1CCOCC1,-4.19
12,O=C1CN(C(=O)CC2C(=O)NCCN2CC2CCCCC2)CCN1 (stereo not given),-7.41
13,CN(CCc1ncnn1-c1ccccc1Cl)C1CCS(=O)(=O)C1 (stereo not given),9.53
14,CC(C)(C)c1ncc2c(n1)CN(C(=O)c1ccc3[nH]cnc3c1)C2,-2.62
15,CCCC(C(=O)NC1CCN(S(C)(=O)=O)CC1)n1cccc1 (stereo not given),-3.71
16,CC(C)CN1CC(C(=O)NCCc2c[nH]cn2)CC1=O (stereo not given),-3.62
17,Cn1ccnc1SCCNC(=O)c1cc(S(N)(=O)=O)ccc1F,-3.45
18,CCc1nc2c(c(N3CCOCC3)n1)CCN(C(=O)N1CCCC1)CC2,7.6
19,C[C@@H]1CN(C(=O)CCc2cnn(C)c2)C[C@@]1(O)C1CCC1,-11.4
20,CCC(C(=O)N(C)Cc1cc(COC)[nH]n1)n1cccn1 (stereo not given),-5.89
21,COCCn1ccnc1C1CCN(C(=O)c2cccc(COC)n2)CC1,1.62
22,c1cc(N2CCC(c3nnc(Cn4ccnc4)n3C3CC3)CC2)ccn1,-4.31

row,Structure (SMILES),cytotoxicity at 10 µM [%]
1,COc1nc(C)c(C(=O)N2CCN(c3ncccc3C)CC2)s1,2.87
2,Cc1noc(C)c1CN1CC2(CCN(Cc3c[nH]cn3)CC2)CC1=O,8.62
3,N#CC1(C(=O)N2C[C@H](Nc3ncccn3)[C@@H](C3CC3)C2)CCOCC1,5.44
4,CS(=O)(=O)N1CCC(Oc2ccc(C(=O)NCCC(N)=O)cc2Cl)CC1,-1.28
5,COc1ccnc(CNc2nc(C)nc(C)c2C)c1,-1.7
6,Cc1nn(C)c(C)c1-c1nc2cc(S(=O)(=O)N3CCCC3)ccc2n1C,-6.05
7,CC(=O)N1CCN(c2cc(-n3cnc(C)c3C)nc(C)n2)CC1,0.727
8,Cc1cccnc1[C@H](C)NC(=O)Cc1cc2c(cc1Cl)OCCO2,-8.26
9,COc1ccc(F)c(CN2CCC3(CCC(=O)N(CC(N)=O)C3)CC2)c1,12
10,NC(=O)CN1CCC(C(=O)N2CCCC(OCc3cccnc3)C2)CC1 (stereo not given),-1.88
11,CCC1CN(C(=O)CN2CCN(c3nccc(OC)n3)CC2)CCO1 (stereo not given),-6.21
12,CC(C(=O)NC(N)=O)N(C)CCCc1cc(-c2ccccc2)no1 (stereo not given),-8.63
13,Cc1noc(C)c1C(=O)N1CCCC(c2cc(C(F)(F)F)[nH]n2)C1 (stereo not given),-0.855
14,Cc1cc(NC(=O)CN2CCCC2c2c(C)nn(C)c2Cl)on1 (stereo not given),-0.945
15,CCc1nnc2n1CCN(Cc1csc(NC(C)=O)n1)C2,-1.45
16,COc1ccc(CNCC2CCN(c3ccccc3OC)C2)cc1O (stereo not given),-8.54
17,Cc1cccc(-c2ccc(C(=O)NCC3CCCO3)c(=O)[nH]2)c1 (stereo not given),-7.36
18,CCN1CCN(C(=O)COCc2cccc(OC)c2)CC1,-11.5
19,CN(Cc1ccco1)C(=O)c1cccc(N2CCCC2=O)c1,-4.5
20,Cc1cnn(CC2CCCN2C(=O)c2sccc2-n2cnnn2)c1 (stereo not given),-15
21,CCCc1noc2ncc(C(=O)N3CCCC3c3cnn(C)c3)cc12 (stereo not given),-11.9
22,CCc1nc(C2CCCN2Cc2cc(=O)n(C)c(=O)n2C)no1 (stereo not given),-11.5

row,Structure (SMILES),cytotoxicity at 10 µM [%]
1,Cc1ccc(NC2CCN(C(=O)COC3CCCC3)CC2)nn1,2.31
2,O=C(NCc1ccccc1)NCC(O)c1cccc(F)c1 (stereo not given),-5.09
3,CC(NC(=O)Cn1ccc(=O)n(C)c1=O)c1ccccc1F (stereo not given),-10.6
4,CC(=O)Nc1nc(C(=O)N2CCCCC2Cn2cccn2)cs1 (stereo not given),-31.4
5,Cc1nc(CN(C)C2CCN(Cc3ccc(C(N)=O)cc3)C2)no1 (stereo not given),-12.7
6,Cc1nn(C)c(N2CCOCC2)c1CNCc1ccnn1C,-1.66
7,Cc1nc(CN2CCCN(C(=O)c3c(C)noc3C)CC2)cs1,-2.87
8,COc1ccc(CCC(=O)N2CCCC2Cn2cc(C)cn2)cc1F (stereo not given),2.36
9,O=C(NCc1cnc2n1CCN(Cc1ccsc1)CC2)C1CCC1,-2.53
10,Cn1ncc2c1C(COCC1CC1)N(Cc1ccoc1)CC2 (stereo not given),1.04
11,c1cncc(N2CCC3(CCCN(c4ccncc4)C3)CC2)c1,1.84
12,Cc1ccc(O[C@@H]2C[C@H]3CN(C(=O)c4cnccn4)CCN3C2)cc1,1.12
13,COCCN1CCc2cc(C(=O)N(C)C)c(NCC3CC3)nc2CC1,4.44
14,O=C(c1ccnnc1)N1CC[C@]2(C[C@H](Oc3ncccc3F)CO2)C1,3.42
15,Cc1cccc(CN2CCC3(CCCN(C(=O)N4CCCC4)C3)C2=O)n1 (stereo not given),8.76
16,CC(C)N1CCOCC2(CCCN(C(=O)c3cn(C)cn3)C2)C1 (stereo not given),1.88
17,Cn1cc(CN2C[C@H](Oc3ncccc3F)[C@H]3OCCC[C@H]32)cn1,2.72
18,CN(C)C(=O)CN1CCCC2(CCN(c3ccc(C#N)cn3)C2)C1 (stereo not given),4.01
19,CC(C)C(=O)N1CCC[C@]2(C(=O)N(C)C)CN(c3ccccn3)C[C@@H]2C1,30.7
20,O=C1[C@@H]2CC[C@@H](CN(Cc3nnc(C4CC4)o3)C2)N1Cc1cscn1,9.57
21,Cc1oc(C(C)C)cc1C(=O)N1C[C@@H]2CC[C@H]1CN(c1ncccn1)C2,-126
22,O=C(CCn1cc(Cl)cn1)N1C[C@H]2CC[C@@H](C1)N(Cc1ccccn1)C2,7.15
